Tests used:
Type in all cases: functional
[1] = Cytotoxicity against human prostate cancer cells after 48 hrs by coulter counting; details: Cancer cell lines
How it was run: (§1)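 NCI 60-cell-line panel covering nine tumour subpanels, tested over a 5-log dose range. Compounds were dissolved in DMSO and diluted in phosphate-buffered saline to a final DMSO below 1%. Wells held 6 × 10⁴ cells/ml and were run in duplicate. Controls contained PBS and DMSO at matching dilutions. Incubation was at 37 °C in humidified 5% CO₂. GI₅₀, TGI and LC₅₀ were reported.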

[2] = Cytotoxicity against human leukemia cells after 48 hrs by coulter counting; details: Leukemia cell; how it was run: as §1
[3] = Cytotoxicity against human breast cancer cells after 48 hrs by coulter counting; details: Cancer cell lines; how it was run: as §1
[4] = Cytotoxicity against human colon cancer cells after 48 hrs by coulter counting; details: Cancer cell lines; how it was run: as §1
[5] = Cytotoxicity against human ovarian cancer cells after 48 hrs by coulter counting; details: Cancer cell lines; how it was run: as §1
NSCLC = assay: Cytotoxicity against human NSCLC cells after 48 hrs by coulter counting; how it was run: as §1
[6] = Cytotoxicity against human CNS cancer cells after 48 hrs by coulter counting; details: Cancer cell lines; how it was run: as §1
[7] = Cytotoxicity against human melanoma cells after 48 hrs by coulter counting; details: Melanoma cell; how it was run: as §1
[8] = Cytotoxicity against human renal cancer cells after 48 hrs by coulter counting; details: Cancer cell lines; how it was run: as §1
UACC-62 = assay: Growth inhibition of human UACC62 cells at 10 uM after 48 hrs by coulter counting; details: UACC-62, 48 h, read-out: GI
How it was run: (§2)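 Single-dose screen in the NCI 60 human tumor cell line panel (nine subpanels). Compounds dissolved in DMSO and diluted in phosphate buffered saline, keeping final DMSO below 1%. Added in duplicate wells to cells at 6 × 10⁴ cells/ml. Controls held PBS and DMSO at matching dilutions. Incubated at 37 °C, humidified, 5% CO₂. Reported as percent growth of treated cells.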

UACC-257 = assay: Growth inhibition of human UACC257 cells at 10 uM after 48 hrs by coulter counting; details: UACC-257, 48 h, read-out: GI; how it was run: as §2
KM12 = assay: Growth inhibition of human KM12 cells at 10 uM after 48 hrs by coulter counting; details: KM12, 48 h, read-out: GI
How it was run: (§3)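 Single-dose primary screen across the full NCI 60-cell-line panel. Stocks were made in DMSO and diluted in PBS to a final DMSO below 1%. Cultures at 6 × 10⁴ cells/ml were run in duplicate wells alongside PBS/DMSO vehicle controls at 37 °C in humidified 5% CO₂. Data were expressed as percent growth of treated cells.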

A549 = assay: Growth inhibition of human A549 cells at 10 uM after 48 hrs by coulter counting; details: A549, 48 h, read-out: GI; how it was run: as §3
IGROV-1 = assay: Growth inhibition of human IGROV1 cells at 10 uM after 48 hrs by coulter counting; details: IGROV-1, 48 h, read-out: GI; how it was run: as §3
MOLT-4 = assay: Growth inhibition of human MOLT4 cells at 10 uM after 48 hrs by coulter counting; details: MOLT-4, 48 h, read-out: GI; how it was run: as §3
M14 = assay: Growth inhibition of human M14 cells at 10 uM after 48 hrs by coulter counting; details: M14, 48 h, read-out: GI; how it was run: as §3
MCF7 = assay: Growth inhibition of human MCF7 cells at 10 uM after 48 hrs by coulter counting; details: MCF7, 48 h, read-out: GI; how it was run: as §3
SNB-75 = assay: Growth inhibition of human SNB75 cells at 10 uM after 48 hrs by coulter counting; details: SNB-75, 48 h, read-out: GI; how it was run: as §3
UO-31 = assay: Growth inhibition of human UO31 cells at 10 uM after 48 hrs by coulter counting; details: UO-31, 48 h, read-out: GI; how it was run: as §2
BT-549 = assay: Growth inhibition of human BT549 cells at 10 uM after 48 hrs by coulter counting; details: BT-549, 48 h, read-out: GI; how it was run: as §3
K562 = assay: Growth inhibition of human K562 cells at 10 uM after 48 hrs by coulter counting; details: K562, 48 h, read-out: GI; how it was run: as §3
EKVX = assay: Growth inhibition of human EKVX cells at 10 uM after 48 hrs by coulter counting; details: read-out: GI; how it was run: as §3
NCI-H522 = assay: Growth inhibition of human NCI-H522 cells at 10 uM after 48 hrs by coulter counting; details: NCI-H522, 48 h, read-out: GI; how it was run: as §3
A498 = assay: Growth inhibition of human A498 cells at 10 uM after 48 hrs by coulter counting; details: A498, 48 h, read-out: GI; how it was run: as §3
NCI-H23 = assay: Growth inhibition of human NCI-H23 cells at 10 uM after 48 hrs by coulter counting; details: NCI-H23, 48 h, read-out: GI; how it was run: as §3
NCI-H226 = assay: Growth inhibition of human NCI-H226 cells at 10 uM after 48 hrs by coulter counting; details: NCI-H226, 48 h, read-out: GI; how it was run: as §3
CCRF-CEM = assay: Growth inhibition of human CCRF-CEM cells at 10 uM after 48 hrs by coulter counting; details: read-out: GI; how it was run: as §3
ACHN = assay: Growth inhibition of human ACHN cells at 10 uM after 48 hrs by coulter counting; details: read-out: GI; how it was run: as §3
SK-MEL-2 = assay: Growth inhibition of human SK-MEL-2 cells at 10 uM after 48 hrs by coulter counting; details: SK-MEL-2, 48 h, read-out: GI; how it was run: as §3
MDA-MB-435 = assay: Growth inhibition of human MDA-MB-435 cells at 10 uM after 48 hrs by coulter counting; details: MDA-MB-435, 48 h, read-out: GI; how it was run: as §3
[9] = Growth inhibition of human NCI-322M cells at 10 uM after 48 hrs by coulter counting; details: read-out: GI; how it was run: as §3
SF-268 = assay: Growth inhibition of human SF268 cells at 10 uM after 48 hrs by coulter counting; details: SF-268, 48 h, read-out: GI; how it was run: as §3
T47D = assay: Growth inhibition of human T47D cells at 10 uM after 48 hrs by coulter counting; details: read-out: GI; how it was run: as §2
LOX IMVI = assay: Growth inhibition of human LOXIMVI cells at 10 uM after 48 hrs by coulter counting; details: read-out: GI; how it was run: as §3
SNB-19 = assay: Growth inhibition of human SNB19 cells at 10 uM after 48 hrs by coulter counting; details: SNB-19, 48 h, read-out: GI; how it was run: as §3
CAKI-1 = assay: Growth inhibition of human Caki1 cells at 10 uM after 48 hrs by coulter counting; details: CAKI-1, 48 h, read-out: GI; how it was run: as §3
RPMI-8226 = assay: Growth inhibition of human RPMI8226 cells at 10 uM after 48 hrs by coulter counting; details: RPMI-8226, 48 h, read-out: GI; how it was run: as §3
U-251 = assay: Growth inhibition of human U251 cells at 10 uM after 48 hrs by coulter counting; details: U-251, 48 h, read-out: GI; how it was run: as §2
OVCAR-4 = assay: Growth inhibition of human OVCAR4 cells at 10 uM after 48 hrs by coulter counting; details: OVCAR-4, 48 h, read-out: GI; how it was run: as §3
HCC 2998 = assay: Growth inhibition of human HCC2998 cells at 10 uM after 48 hrs by coulter counting; details: HCC 2998, 48 h, read-out: GI; how it was run: as §3
DU-145 = assay: Growth inhibition of human DU145 cells at 10 uM after 48 hrs by coulter counting; details: DU-145, 48 h, read-out: GI; how it was run: as §3
NCI/ADR-RES = assay: Growth inhibition of human NCI/ADR-RES cells at 10 uM after 48 hrs by coulter counting; details: read-out: GI; how it was run: as §3
HL-60(TB) = assay: Growth inhibition of human HL-60(TB) cells at 10 uM after 48 hrs by coulter counting; details: HL-60, 48 h, read-out: GI
How it was run: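 Test compound was dissolved in DMSO and diluted in phosphate-buffered saline to a final DMSO level below 1%. Dilutions were plated in duplicate with cell culture at 6 × 10⁴ cells/ml. Vehicle controls held PBS and DMSO at matching dilutions. Incubation was at 37 °C, humidified, under 5% CO₂. Data were reported as percent growth of treated cells.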

HT-29 = assay: Growth inhibition of human HT-29 cells at 10 uM after 48 hrs by coulter counting; details: HT-29, 48 h, read-out: GI; how it was run: as §3
HCT-116 = assay: Growth inhibition of human HCT116 cells at 10 uM after 48 hrs by coulter counting; details: HCT-116, 48 h, read-out: GI; how it was run: as §3
SF-295 = assay: Growth inhibition of human SF295 cells at 10 uM after 48 hrs by coulter counting; details: SF-295, 48 h, read-out: GI; how it was run: as §3
SK-MEL-5 = assay: Growth inhibition of human SK-MEL-5 cells at 10 uM after 48 hrs by coulter counting; details: SK-MEL-5, 48 h, read-out: GI; how it was run: as §3
SK-MEL-28 = assay: Growth inhibition of human SK-MEL-28 cells at 10 uM after 48 hrs by coulter counting; details: SK-MEL-28, 48 h, read-out: GI; how it was run: as §3
[10] = read-out: LC50 (the source's name)

O=c1[nH]cc(F)c(=O)[nH]1 [FLUOROURACIL]
GI50 [1]: 22.7 µM | TGI [1]: > 100 µM | TGI [2]: > 100 µM | CC50 [2, 10]: > 100 µM | GI50 [3]: 76.4 µM | TGI [3]: > 100 µM | CC50 [3, 10]: > 100 µM | GI50 [4]: 8.4 µM | TGI [4]: > 100 µM | GI50 [5]: 61.4 µM | TGI [5]: > 100 µM | CC50 [5, 10]: > 100 µM | GI50 (NSCLC): > 100 µM | TGI (NSCLC): > 100 µM | CC50 (NSCLC; [10]): > 100 µM | TGI [6]: > 100 µM | GI50 [7]: 70.6 µM | TGI [7]: > 100 µM | CC50 [7, 10]: > 100 µM | GI50 [8]: 45.6 µM | TGI [8]: > 100 µM

COc1cc(/C=C2\CCCC3=C2N=C2SC=C(C)N2C3c2cc(OC)c(OC)c(OC)c2)cc(OC)c1OC (stereo not given)
inhibition of growth at 10 µM (UACC-62): > 10% | inhibition of growth at 10 µM (UACC-257): > 10% | inhibition of growth at 10 µM (KM12): > 10% | inhibition of growth at 10 µM (A549): > 10% | inhibition of growth at 10 µM (IGROV-1): > 10% | inhibition of growth at 10 µM (MOLT-4): > 10% | inhibition of growth at 10 µM (M14): > 10% | inhibition of growth at 10 µM (MCF7): > 10% | inhibition of growth at 10 µM (SNB-75): > 10% | inhibition of growth at 10 µM (UO-31): 20% | inhibition of growth at 10 µM (BT-549): > 10% | inhibition of growth at 10 µM (K562): > 10% | inhibition of growth at 10 µM (EKVX): > 10% | inhibition of growth at 10 µM (NCI-H522): > 10% | inhibition of growth at 10 µM (A498): > 10% | inhibition of growth at 10 µM (NCI-H23): > 10% | inhibition of growth at 10 µM (NCI-H226): > 10% | inhibition of growth at 10 µM (CCRF-CEM): > 10% | inhibition of growth at 10 µM (ACHN): > 10% | inhibition of growth at 10 µM (SK-MEL-2): > 10% | inhibition of growth at 10 µM (MDA-MB-435): > 10% | inhibition of growth at 10 µM [9]: > 10% | inhibition of growth at 10 µM (SF-268): > 10% | inhibition of growth at 10 µM (T47D): > 10% | inhibition of growth at 10 µM (LOX IMVI): > 10% | inhibition of growth at 10 µM (SNB-19): > 10% | inhibition of growth at 10 µM (CAKI-1): > 10% | inhibition of growth at 10 µM (RPMI-8226): > 10% | inhibition of growth at 10 µM (U-251): > 10% | inhibition of growth at 10 µM (OVCAR-4): > 10% | inhibition of growth at 10 µM (HCC 2998): > 10% | inhibition of growth at 10 µM (DU-145): > 10% | inhibition of growth at 10 µM (NCI/ADR-RES): > 10% | inhibition of growth at 10 µM (HL-60(TB)): > 10% | inhibition of growth at 10 µM (HT-29): > 10% | inhibition of growth at 10 µM (HCT-116): > 10% | inhibition of growth at 10 µM (SF-295): > 10% | inhibition of growth at 10 µM (SK-MEL-5): > 10% | inhibition of growth at 10 µM (SK-MEL-28): > 10%

Reference: ChEMBL document CHEMBL1926614, “Substituted thiazoles V. synthesis and antitumor activity of novel thiazolo[2,3-b]quinazoline and pyrido[4,3-d]thiazolo[3,2-a]pyrimidine analogues” (2012)
